Data on three molecules can be found in publication PMC4102938 (British Journal of Cancer, 2014).

Data set [1] concerns CRM1. The conditions noted are these: 24 h of incubation; ref Sun et al (2013); cited from earlier work.
The test system of data set [2] is CRM1. Kind of data set: Immunoblot of CRM1 protein in treated cells. The conditions noted are these: H1975 cell lysate, KPT-330 10–1000 nM, 24 h. Format: cell-based, human. The gist of the method: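 H1975 cells were treated 24 h with test compound at 0, 10, 100 or 1000 nM. Whole-cell lysates were prepared with a mammalian lysis reagent, protein was measured by BCA, and samples were run on SDS-PAGE and blotted to PVDF. Membranes were blocked 1 h in TBS/5% milk/0.5% Tween 20, incubated with primary antibody overnight at 4 °C, then HRP secondary for 1 h at room temperature. Detection was by chemiluminescence, with β-actin as reference and densitometry of bands.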

In data set [3] the test system is PC14 cells, shp73. Description: MTT growth assay, transient p73 silencing. Format: cell-based. The conditions noted are these: Homo sapiens, PC-14.
Data set [4] relates to 11 NSCLC cell lines. Description: MTT proliferation assay, 72 h, whole panel. Format: cell-based. The settings on record: Homo sapiens, read-out: calculated IC50 values, range. The gist of the method:
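Eleven NSCLC lines (STR-verified) were grown in RPMI 1640 with 10% FBS and penicillin/streptomycin at 37 °C, 5% CO2. Cells were plated at 3 × 10^3 per well and exposed for 72 h to test compound at 0, 0.1, 1, 10, 100 or 1000 nM. Viability was read by MTT absorbance at 570 nm, and IC50 was taken from fitted dose-response curves.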

For data set [5], the system named is PC14 cells, scramble vector control. Kind of data set: MTT growth assay, transient scramble control. Format: cell-based. The conditions noted are these: Homo sapiens, PC-14.
Data set [6] relates to six NSCLC cell lines. Description: Apoptosis, annexin V/propidium iodide flow cytometry, six lines. Format: cell-based, human. The settings on record: range over six NSCLC cell lines, 24 h. The method, boiled down: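 Cells seeded at 50% confluency, incubated overnight, then given fresh medium with diluent control or test compound (1, 10, 100, 1000 nM) for 24 h. Cells were PBS-washed, trypsinized, resuspended in annexin-binding buffer at 1 × 10^6 cells per ml, and stained with annexin V plus propidium iodide. Analysed by flow cytometry; read-out is the percent annexin V/PI co-positive cells.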

Data set [7] concerns H1975 cells stably carrying shp73. Kind of data set: MTT growth assay, p73-knockdown cells. The data set is classed as cell-based. The settings on record: Homo sapiens, NCI-H1975, 72 h. The method, boiled down:
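H1975 cells stably carrying a p73-targeting or scrambled shRNA were used, made by pLKO.1 lentiviral infection with polybrene for 16 h and puromycin selection for 3 days beginning 2 days after infection. Cells were cultured 3 days with test compound at 0, 1, 3, 10, 30, 100, 320 or 1000 nM. Growth was measured by MTT and IC50 derived. Data are three experiments in triplicate, mean±s.d.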

The test system of data set [8] is six NSCLC cell lines (A549, H460, H1975, PC14, H1299, and H23). Description: Cell cycle analysis by propidium iodide flow cytometry, six lines. The conditions noted are these: range over six NSCLC cell lines, 1 μM, 24 h. Format: cell-based, human. The gist of the method:
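A549, H460, H1975, PC14, H1299 and H23 were seeded at 50% confluency, left overnight, then exposed for 24 h to test compound (1 μM) or diluent control. DNA content was stained with propidium iodide, and cell-cycle phase distribution was determined by flow cytometry.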

The test system of data set [9] is H1975 cells stably carrying scramble vector. Kind of data set: MTT growth assay, scrambled shRNA control cells. The data set is classed as cell-based, human. The gist of the method: (§1)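 H1975 cells stably carrying a CRM1-targeting or scrambled shRNA were used, made by pLKO.1 lentiviral infection with polybrene for 16 h and puromycin selection for 3 days starting 2 days post-infection. Cells were cultured 72 h across a cisplatin series up to 10 μg ml−1. Growth was measured by MTT and IC50 derived. Data are three experiments in triplicate, mean±s.d.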

Data set [10] can be described thus: Body weight of treated mice. Format: in vivo. The conditions noted are these: NOD/SCID mice, oral 10 mg kg^−1 thrice weekly for 4 weeks.
The nature of data set [11]: Peripheral blood analysis after 28-day treatment. The data set is classed as in vivo, NOD/SCID mice. The method, boiled down: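 H1975-xenografted male NOD/SCID mice (five per group) were given vehicle (0.6% w/v aqueous Pluronic F-68) or test compound orally, 10 mg kg−1 three times weekly for 4 weeks. After the 28-day treatment, peripheral blood was analysed for white cells, neutrophils, platelets and haematocrit, and serum for albumin, alkaline phosphatase, ALT and creatinine.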

The subject of data set [12] is H1975 NSCLC xenografts. Kind of data set: Immunohistochemistry of xenograft tumours. The data set is classed as in vivo, NOD/SCID mice. The settings on record: end of treatment, 10 mg kg^−1 thrice weekly × 4 weeks. The method, boiled down: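 At the end of the 28-day oral dosing, H1975 xenograft tumours were formalin-fixed, paraffin-embedded and cut at 5.0 μm. Peroxidase was quenched with 3% H2O2, sections blocked 1 h at room temperature in PBS with 3% normal serum, then probed overnight at 4 °C for Ki-67 or TUNEL. Detection used biotinylated secondary (1:200) plus avidin–biotin peroxidase. Three random ×200 fields were scored, counting 100 cells in triplicate; positives are given as % of total cells.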

Data set [13] has as its system CRM1. Kind of data set: Quantitative RT-PCR of CRM1 mRNA in treated cells. The data set is classed as cell-based, human. The settings on record: H1975, KPT-330 10–1000 nM, 24 h. The gist of the method:
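H1975 cells were exposed for 24 h to test compound at 0, 10, 100 or 1000 nM. CRM1 mRNA was quantified by quantitative RT–PCR; experiments were done in triplicate and reported as mean±s.d.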

Data set [14] has as its system H1975 NSCLC xenografts. Description: H1975 NSCLC xenograft tumour growth. Format: in vivo. The settings on record: NOD/SCID mice, oral 10 mg kg^−1 thrice weekly for 4 weeks. The method, boiled down:
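Seven-week-old male NOD/SCID mice were injected subcutaneously in both flanks with H1975 cells (1.0 × 10^7) in matrigel. Mice were randomised into two groups of five and dosed orally three times weekly for 4 weeks with vehicle (0.6% w/v aqueous Pluronic F-68) or test compound (10 mg kg−1), with Nutri-Cal given during therapy. Calipers were used three times weekly; volume = width² × length/2. Tumour weights were taken after 28 days.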

Data set [15] relates to H1975 cells stably containing shCRM1. Kind of data set: MTT growth assay, CRM1-knockdown cells. The data set is classed as cell-based, human. The settings on record: H1975 shCRM1, cisplatin 72 h. The gist of the method: as §1

A value given as a limit tells only on which side of the number the result lay.

`CCC(=C/[C@H](C)C/C=C/C(C)=C/[C@@H](C)C(=O)[C@@H](C)[C@H](O)[C@@H](C)C/C(C)=C/C(=O)O)/C=C/[C@@H]1OC(=O)C=C[C@@H]1C` [LMB, Leptomycin B]: in data set [1], the “reversibility of binding to CRM1” value is on record as “not reversible”.
With `O=C(/C=C\n1cnc(-c2cc(C(F)(F)F)cc(C(F)(F)F)c2)n1)NNc1cnccn1` [KPT-330], the “protein levels of CRM1 (western blot)” value in data set [2] is given as “dose-dependent decrease”. The molecule also had an IC50 in data set [3] of 318 nM. Also, the IC50 in data set [4] is 25 to 995 nM. The molecule further gave a half-maximal inhibitory concentration (IC50) in data set [5] of 197 nM. The “range of apoptosis induced (annexin V/propidium iodide co-positive cells)” value in [6] is 22–54%. Besides, the IC50 in data set [7] was above 1000 nM. Also, in [8], the “G1 cell cycle, range” value was 56–82%; the “G2/M phase, range” value was 2–20%; the “S phase, range” value is given as 8–20%. In [9] (Homo sapiens, NCI-H1975, 72 h), this molecule returned an IC50 of 98 nM. For the same molecule, in [10], the “effect on body weight compared with the vehicle group” value is on record as “did not have a significant effect” and the “mean relative body weight compared with mean starting weight” value was 105%. In data set [11] (NOD/SCID mice, 10 mg kg^−1 thrice weekly × 4 weeks, mean±s.d., range 0.15–7.9), the Neut is on record as 1.26±0.5 × 1000 per μl. In data set [11] (NOD/SCID mice, 10 mg kg^−1 thrice weekly × 4 weeks, mean±s.d., range 0.2–0.9), this molecule had a CREAT of 0.062 ± 0.01 mg/dL. For the same molecule, the WBC in data set [11] (NOD/SCID mice, 10 mg kg^−1 thrice weekly × 4 weeks, mean±s.d., range 2.9–20.9) is 4.0±0.3 × 1000 per μl. Further, the ALT in [11] (NOD/SCID mice, 10 mg kg^−1 thrice weekly × 4 weeks, mean±s.d., range 17–77) was found to be 46.2±10.2 U l^−1. Besides, the Alb in data set [11] (NOD/SCID mice, 10 mg kg^−1 thrice weekly × 4 weeks, mean±s.d., range 25–30) was 36.5 ± 0.6 g/L. The HCT in data set [11] (NOD/SCID mice, 10 mg kg^−1 thrice weekly × 4 weeks, mean±s.d., range 34–53) came out at 46.2±7.5%. This molecule also registered an ALP in data set [11] (NOD/SCID mice, 10 mg kg^−1 thrice weekly × 4 weeks, mean±s.d., range 35–96) of 96±18 U l^−1. Also, in data set [11] (NOD/SCID mice, 10 mg kg^−1 thrice weekly × 4 weeks, mean±s.d., range 685–1436), the PLT is reported as 786±180 × 1000 per μl. The “total white blood cells, neutrophils, platelet counts, haematocrit, serum albumin, alkaline phosphatase, ALT and creatinine compared with vehicle group” value in data set [11] (peripheral blood after the 28-day treatment) was “no significant alterations”. In [12], the “Ki-67-positive cells in tumour tissue” value is recorded as “decreased” and the “percent of TUNEL-positive cells in tumour tissue” value is recorded as “increased”. In data set [13], the “CRM1 mRNA levels” value is recorded as “no significant change”. The “tumour growth compared with vehicle-treated controls” value in data set [14] is “mark inhibition”.
With `N.N.[Cl][Pt][Cl]` [cisplatin, reference compound], the IC50 in data set [15] amounted to 1.62 µg/mL; in data set [9] (H1975 scramble, cisplatin 72 h, MTT) it was 8.1 µg/mL.
